Shown are actives, neighbours in structure and some others; about 3.7% of the full set was active somewhere.
Kir21 inh: blocks the mouse Kir2.1 inward-rectifier potassium channel | HEK293-Kir2.1, FluxOR thallium flux fluorescence; active compounds read low | B-score at 10 µM | 0.85% of 310,000 active | AID 1672;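 active means fluorescence ratio B-score at or below minus 3 SD of library scores, with starting-brightness B-score within 2 SD, cut at about -4.2 in these data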;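 further: channel flux triggered by added potassium and thallium sulfate stimulus; B-score of peak minus minimum fluorescence over baseline after thallium stimulus; more negative B-score means stronger Kir2.1 block with less thallium influx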
Target sequence (P35561 whole entry, looked up): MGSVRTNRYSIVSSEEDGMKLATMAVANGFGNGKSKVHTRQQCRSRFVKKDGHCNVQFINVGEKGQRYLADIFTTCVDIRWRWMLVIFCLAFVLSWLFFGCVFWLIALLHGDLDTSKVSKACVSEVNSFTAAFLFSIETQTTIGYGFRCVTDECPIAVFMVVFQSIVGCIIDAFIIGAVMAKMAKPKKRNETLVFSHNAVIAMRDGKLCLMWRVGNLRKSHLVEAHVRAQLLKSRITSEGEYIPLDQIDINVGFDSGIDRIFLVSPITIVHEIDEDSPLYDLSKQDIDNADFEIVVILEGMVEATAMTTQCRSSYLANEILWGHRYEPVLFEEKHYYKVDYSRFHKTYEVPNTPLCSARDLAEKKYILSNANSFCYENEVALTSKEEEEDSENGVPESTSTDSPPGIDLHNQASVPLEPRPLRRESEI
KCNQ1 pot: potentiates or activates the human KCNQ1 potassium channel; B-score at 10 µM; CHO-K1 KCNQ1, thallium flux FluxOR fluorescence; active compounds read high; 0.35% of 310,000 active;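 active means fluorescence ratio B-score, a plate-corrected score, at least three library SD, with initial intensity B-score within 5 SD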
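Schedule – 37 °C overnight plating, 90-min dark dye load, 20-min compound pretreatment · System – stable KCNQ1 CHO-K1 line · Probe or stimulus – thallium- and potassium-containing depolarizing buffer · Measured by – kinetic FluxOR fluorescence, 10 s baseline plus 110 s post-stimulus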
hERG protect: shields human hERG channel from block by proarrhythmic agents. activation (rescue from dofetilide block), less the hit threshold, % at 10 µM. CHO-hERG, FluxOR thallium flux, dofetilide IC70 present. 0.51% of 310,000 active. Q12809;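 active means activation above the mean of controls blocked by dofetilide plus 5 SD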;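 further: thallium influx through hERG after potassium depolarization seen as dye fluorescence rise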
KCNQ1 block: blocks the human KCNQ1 potassium channel. P51787. CHO-K1 KCNQ1, FluxOR thallium flux fluorescence; active compounds read high. AID 2642. B-score at 10 µM. 1.3% of 310,000 active;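 active means compounds whose thallium flux B-score, printed positive for inhibition, exceeds three library SD while starting fluorescence stays within three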;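 further: channel opened by potassium depolarization with thallium stimulus after 20 min compound exposure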
KCNK9 inh: inhibitors of human KCNK9 two-pore domain potassium channel; B-score at 10 µM; Q9NPC2; HEK293 KCNK9, FluxOR thallium flux fluorescence; active compounds read low; 1.2% of 310,000 active;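 active means ratio B-score over 3 SD below the library mean, with starting fluorescence within 5 SD of its mean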;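 further: negative B-score means less thallium flux so channel inhibition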
KCNK3 block: human KCNK3 channel inhibition, primary screen. AID 602410. 0.84% of 340,000 active. CHO-KCNK3 thallium flux, FluxOR fluorescence; active compounds read low. B-score at 10 µM. O14649;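 active means B-score under library mean minus 4 SD, starting fluorescence ratio at most library mean plus 5 SD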;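 further: more negative B-score means stronger inhibition of thallium flux through KCNK3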
KCNQ1 inh valid: confirmation of human KCNQ1 potassium channel inhibitors. KCNQ1 cell line, FluxOR thallium flux fluorescence. shares compounds with KCNQ1 block. inhibition, % at 10 µM. AID 588353. 93% of 1,600 active;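 active means primary screen active, with duplicate mean exceeding buffer control mean plus 3 SD of buffer wells, cut at about 28% in these data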
CHO KCNQ1 ctr: activity in parental CHO cells lacking KCNQ1; shares compounds with KCNQ1 block; parental CHO-K1, FluxOR thallium flux fluorescence ratio; active compounds read low; zero means no signal rise above baseline; fluorescence ratio (Tl flux) at 10 µM; 21% of 1,600 active;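 active means mean of duplicate thallium-flux fluorescence ratios in parental host cells more than 5 SD below the buffer control mean, cut at about 0.38 in these data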;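 further: ratio is peak minus minimum fluorescence divided by baseline fluorescence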
KCNQ1 ephys val: blocks human KCNQ1 current in automated patch clamp; shares compounds with KCNQ1 block; KCNQ1-CHO cells; calls only at 10 µM; 20% of 490 active; AID 624120;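 active means KCNQ1 current drop exceeding 3 SD of negative control wells, seen in both duplicate runs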;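 further: steady state current during a 2 s step from -80 to +40 mV; negative values mean current inhibition and positive values mean potentiation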
KCNQ2 inh: rat KCNQ2 inhibition in KCNQ1 inhibitor specificity screen; inhibition, % at 10 µM; shares compounds with KCNQ1 block; 71% of 1,600 active; KCNQ2 cells, FluxOR thallium flux fluorescence; AID 651746;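 active means mean percent inhibition of the KCNQ2 thallium signal more than 5 SD above the buffer-only control wells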;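 further: KCNQ2 expressed in CHO cells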
KCNQ1-KCNE1 inh: selectivity of KCNQ1 inhibitors: inhibition of human KCNQ1/KCNE1 channel. shares compounds with KCNQ1 block. KCNQ1/KCNE1 cells, FluxOR thallium flux fluorescence. inhibition, % at 10 µM. 77% of 1,600 active. AID 652147;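 active means mean percent inhibition of duplicate wells above the buffer-only control mean plus 3 SD of those controls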
Numbers stand for hits; n = inactive; x = no result given; + = active, no number.

SMILES	Kir21 inh	KCNQ1 pot	hERG protect	KCNQ1 block	KCNK9 inh	KCNK3 block	KCNQ1 inh valid	CHO KCNQ1 ctr	KCNQ2 inh	KCNQ1-KCNE1 inh	others
Cc1ccc(NC(=O)CSC2=NN3CCCC(=O)N=C3S2)cc1Cl	n	n	n	n	n	n	x	x	x	x
S=C(NCCc1cccc(Cl)c1)NC1CCCCC1	n	n	n	8	n	n	64	n	74%	56%
CC(C)c1noc2ncc(C(=O)c3cc(Cl)cc(Cl)c3O)cc12	n	n	n	6	n	n	52	n	n	n
Cc1sc(NC(=O)C2C3C=CC(C3)C2C(=O)O)c(C(N)=O)c1-c1ccc(C(C)C)cc1 (stereo unspecified)	n	n	n	n	n	n	x	x	x	x
COc1ccc(C(=O)C2CCN(C(=O)c3ccc(F)cc3)CC2)cc1	n	n	n	n	n	n	x	x	x	x
O=C(Nc1cccc(N=Cc2cc(Br)cc(Br)c2O)c1)c1ccco1	n	n	n	n	n	n	x	x	x	x
c1ccc(CNc2ncnc3nc[nH]c23)cc1	n	n	n	n	n	n	x	x	x	x
COc1ccc(N(CC(=O)Nc2ccccc2OC)S(=O)(=O)c2ccccc2)cc1Cl	n	n	n	7	n	n	74.5	n	91.7%	102.5%
Cc1cccc(-c2noc(CCCC(=O)N3CCOCC3)n2)c1	n	n	n	n	n	n	x	x	x	x
COc1ccc(CCN2C(=O)c3[nH]nc(-c4ccccc4O)c3C2c2cccc(Cl)c2)cc1 (stereo unspecified)	n	n	n	9	n	n	109	n	90%	140%	KCNQ1 ephys val=+
CC(C)Nc1nc(Oc2cccc(Cl)c2Cl)cc(C(F)(F)F)n1	n	n	n	n	n	n	x	x	x	x
CCOC(=O)c1cnc2ccc(OCC)cc2c1N1CCN(c2ccccc2OC)CC1	n	n	n	11	n	n	130	0.33	141%	182%
COc1ccc(CN2C(=O)[C@@H]3Cc4c([nH]c5ccccc45)C(C)(C)N3C2=O)cc1	n	n	n	n	n	n	x	x	x	x
CCC(C)Nc1nc(-c2cccc(OC)c2O)nc2ccccc12 (stereo unspecified)	n	n	n	11	n	-11.7	125.0	0.309	n	139.0%
O=C(Nc1ccncc1)Nc1cccc(Cl)c1	n	n	n	7	n	n	52.5	n	n	46.0%
Clc1ccc(-c2csc(N3CCCCCC3)n2)cc1	n	n	n	8	n	n	123.0	n	80.7%	139.5%	KCNQ1 ephys val=n
CC(=O)c1ccc(NC(=S)NC2CCCC(C)C2C)cc1 (stereo unspecified)	n	n	n	7	n	n	47.0	n	n	34.5%
CCCCNc1cc(C)nc(NCc2ccccc2)n1	-11.6	n	n	10	n	n	96.0	n	n	77.0%	KCNQ1 ephys val=+
O=C(Nc1cccnc1Cl)c1noc2c1CCc1ccccc1-2	n	n	n	n	n	n	x	x	x	x
N#Cc1c(C(F)(F)F)cc(=O)n2c1[nH]c1ccccc12	n	n	n	6	n	n	38.5	n	107.0%	n
COc1ccc(-c2cc(-c3nnc(COC(=O)c4ccc(O)cc4)o3)c3ccccc3n2)cc1OC	n	n	n	9	n	n	104.5	n	98.3%	+	KCNQ1 ephys val=n
CCOc1ccc(-n2c(=S)sc3c(=O)[nH]c(SCC(=O)C(C)(C)C)nc32)cc1	n	n	n	6	n	n	91.5	n	n	59.5%	KCNQ1 ephys val=+
Cc1csc(NC(=O)CSc2nncs2)n1	n	n	n	n	n	n	x	x	x	x
Cc1noc(C)c1-c1csc(N2CCC(C(N)=O)CC2)n1	x	x	x	x	x	n	x	x	x	x
CN(NC1CC(=O)N(c2ccccc2)C1=O)c1ccccc1 (stereo unspecified)	x	x	x	x	x	n	x	x	x	x
SMILES	Kir21 inh	KCNQ1 pot	hERG protect	KCNQ1 block	KCNK9 inh	KCNK3 block	KCNQ1 inh valid	CHO KCNQ1 ctr	KCNQ2 inh	KCNQ1-KCNE1 inh	others
CS(=O)(=O)N(Cc1ccc(Cl)cc1)c1ccc(C(=O)NCc2ccccn2)cc1	n	n	n	n	n	n	x	x	x	x
O=C(Nc1cccc(Cl)c1)N1CCSc2cc(Cl)ccc21	n	n	n	9	n	n	119.0	n	111.3%	68.5%
Cc1cc(C(=O)OCC(=O)NCCCN2CCCC2=O)c2ccccc2n1	n	n	n	11	n	n	n	n	n	73.0%
CC12COC3(C(=O)Nc4ccccc4)CC1CCC32C (stereo unspecified)	n	n	n	n	n	n	x	x	x	x
CCN1/C(=C\c2ccc3cc(C)ccc3[n+]2CC)Sc2cc(C)c(C)cc21	n	n	n	17	n	n	170	0.26	n	n
CC(C)(C)C1CCC(OCC(O)CN2CCN(c3ccccn3)CC2)CC1 (stereo unspecified)	n	n	n	n	n	n	x	x	x	x
Cc1ccc(C)c(S(=O)(=O)N2CCN(C(=O)c3cc(-c4cccs4)nn3-c3ccccc3)CC2)c1	n	n	n	9	n	n	n	n	78.7%	46.5%
CC(C)(C)c1nc(N2CCN(C(=O)c3ccco3)CC2)c2nnn(Cc3ccccc3)c2n1	n	n	n	7	n	n	118.5	n	105.3%	131.5%	KCNQ1 ephys val=n
O=C(Nc1ccc(C(=O)N2CCCC2)cc1)Nc1ccc(Cl)cc1Cl	n	n	n	n	n	n	x	x	x	x
Cc1nn(Cc2cccc3ccccc23)c(C)c1NC(=O)c1cccnc1	n	n	n	n	n	n	x	x	x	x
CC(CC(=O)Nc1ccc(S(=O)(=O)N2CCOCC2)cc1)c1ccccc1 (stereo unspecified)	n	n	n	n	n	n	x	x	x	x
Cc1ccc(C)c(CN2CCNC2=O)c1	n	n	n	n	n	n	x	x	x	x
Cc1ccc(C(=O)Nc2nc(=O)n(C(=O)CC(C)C)s2)cc1	n	n	n	6	n	n	34	n	n	n
CC(=O)Nc1ccc2c(c1)C(=O)c1cccc(C(=O)O)c1-2	x	x	x	x	x	n	x	x	x	x
O=C(Nc1ccc(F)cc1)C(NC1CCCCC1)c1ccccc1 (stereo unspecified)	n	n	n	7	n	n	76.0	n	65.0%	105.0%
O=C(NCCN1CCCCC1)/C(=C/c1ccco1)NC(=O)c1ccccc1	n	n	n	n	n	n	x	x	x	x
O=S(=O)(Nc1ccc(-n2cccc2)cc1)c1ccc(Cl)c(Cl)c1	n	n	n	10	n	n	105.5	n	117.3%	162.5%	KCNQ1 ephys val=n

Assay outcomes as filed in PubChem.
